Tests used:
Rattus norvegicus [1] = assay: In vivo Sterol lowering activity at dose as 0.03 % of the diet.; format: functional
In short: (§1)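 Male CFE or CD-1 Sprague-Dawley rats, 140-150 g; 8 per control group, 4 per test group. Compound mixed into ground chow (w/w) via MeOH-CHCl3 (1:3) solution, solvent evaporated; controls got solvent-treated chow. Fed ad libitum 5 days, food intake monitored, killed fed and bled. Serum sterols and triglycerides by adapted autoanalyzer methods; mean percent of control, Student's t test.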

[2] = molecular target: T1, Sterol O-acyltransferase 1 (Rattus norvegicus) (UniProt O70536); assay: In vitro inhibitory activity against acyl coenzyme A:cholesterol acyltransferase (ACAT); parameters: concentration or dose not given beside the values; conditions: concentration not given here
T1 sequence (whole entry): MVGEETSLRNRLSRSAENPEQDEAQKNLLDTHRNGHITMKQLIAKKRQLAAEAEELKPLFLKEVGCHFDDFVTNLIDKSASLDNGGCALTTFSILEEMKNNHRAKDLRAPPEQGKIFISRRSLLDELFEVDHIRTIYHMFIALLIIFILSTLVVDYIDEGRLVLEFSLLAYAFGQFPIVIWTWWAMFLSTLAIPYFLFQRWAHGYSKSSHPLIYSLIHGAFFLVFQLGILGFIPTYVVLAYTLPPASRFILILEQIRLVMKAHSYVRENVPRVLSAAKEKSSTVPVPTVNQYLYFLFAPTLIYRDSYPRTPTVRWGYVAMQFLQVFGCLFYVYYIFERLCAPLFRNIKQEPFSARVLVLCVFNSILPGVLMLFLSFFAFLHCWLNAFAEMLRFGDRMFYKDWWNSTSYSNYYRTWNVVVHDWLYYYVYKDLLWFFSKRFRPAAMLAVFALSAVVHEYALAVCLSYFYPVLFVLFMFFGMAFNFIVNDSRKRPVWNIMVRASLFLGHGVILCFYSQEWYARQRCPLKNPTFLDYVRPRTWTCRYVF
In short: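 ACAT enzyme from rat adrenal homogenate in 0.2 M KH2PO4 buffer pH 7.4, 1000g 15 min 5 °C supernatant (microsomal fraction). Supernatant + BSA (50 mg/mL) + compound at final 5.2 μg/mL + buffer preincubated 10 min 37 °C; [14C]oleoyl-CoA (0.4 μCi) added, 30 min 37 °C. Lipids extracted, TLC; cholesteryl ester zone counted. Mean % inhibition vs no-compound control; Student's t test.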

Rattus norvegicus [3] = assay: In vivo Triglyceride lowering activity at dose as 0.03 % of the diet.; format: functional; in short: as §1
Rattus norvegicus [4] = assay: In vivo triglyceride lowering activity dosed at 0.10 % of the diet; format: functional; in short: as §1
Rattus norvegicus [5] = assay: In vivo Sterol lowering activity at dose as 0.01 % of the diet.; format: functional; in short: as §1
Rattus norvegicus [6] = assay: In vivo sterol lowering activity dosed at 0.10 % of the diet; format: functional; in short: as §1
Rattus norvegicus [7] = assay: In vivo Triglyceride lowering activity at dose as 0.01 % of the diet; format: functional; in short: as §1
Rattus norvegicus [8] = assay: In vivo Sterol lowering activity at dose as 0.10 % of the diet.; format: functional; in short: as §1
Rattus norvegicus [9] = assay: In vivo triglyceride lowering activity, dosed at 0.01 % of the diet.; format: functional; in short: as §1
Rattus norvegicus [10] = assay: In vivo triglyceride lowering activity, dosed at 0.10 % of the diet.; format: functional; in short: as §1
Rattus norvegicus [11] = assay: In vivo triglyceride lowering activity, dosed at 0.03 % of the diet; format: functional; in short: as §1
Rattus norvegicus [12] = assay: In vivo Sterol lowering activity at dose as 0.03 % of the diet; format: functional; in short: as §1

Compound | serum sterol level, percent of control (Rattus norvegicus [1]) [%] | inhibition [2] [%] | Diet (Rattus norvegicus [3]) [%] | serum triglycerides, percent of control (Rattus norvegicus [4]) [%] | serum sterol, percent of control (Rattus norvegicus [5]) [%] | serum sterol, percent of control (Rattus norvegicus [6]) [%] | Diet (Rattus norvegicus [7]) [%] | serum sterol, percent of control (Rattus norvegicus [8]) [%] | Diet (Rattus norvegicus [9]) [%] | Diet (Rattus norvegicus [10]) [%] | serum triglycerides, percent of control (Rattus norvegicus [11]) [%] | Diet (Rattus norvegicus [12]) [%]
O=C(OCC(O)CO)c1ccc(NCCCc2ccccc2)cc1 (stereo unspecified) | 85 | 21 | 92 | 49 | 90 | 74 | 57 | – | – | – | – | –
Nc1ccccc1CCCNc1ccc(C(=O)O)cc1 | 96 | 15 | 84 | – | 121 | – | – | 84 | 99 | 92 | – | –
O=C(O)c1ccc(NCCCc2c(Cl)cccc2Cl)cc1 | – | 21 | – | – | – | – | – | 106 | – | 82 | – | –
CCOC(=O)c1ccc(NC(=O)CCCCC(=O)c2ccc(Cl)cc2)cc1 | 88 | 37 | 131 | – | 90 | – | – | 90 | 110 | 96 | – | –
O=C(CCc1ccc(Cl)cc1)Nc1ccc(C(=O)O)cc1 | 104 | 33 | 115 | – | 104 | – | – | 96 | 100 | 100 | – | –
O=C(O)c1ccc(NCCCc2ccc([N+](=O)[O-])cc2)cc1 | 91 | 18 | 75 | – | 98 | – | – | 96 | 78 | 83 | – | –
CCOC(=O)c1ccc(NCCCc2ccco2)cc1 | 94 | 56 | 96 | – | 96 | – | – | 101 | 90 | 83 | – | –
CCOC(=O)c1ccc(NCCCCCC(=O)c2ccc(Cl)cc2)cc1 | 92 | 50 | – | – | 98 | – | – | 99 | 76 | 79 | 56 | –
CCOC(=O)c1ccc(NC(=O)/C=C/c2ccc(Cl)cc2)cc1 | 107 | 51 | 110 | – | 98 | – | – | 107 | 104 | 80 | – | –
CCOC(=O)c1ccc(NCCc2ccc(Cl)cc2)cc1 | 113 | 37 | 90 | 60 | 115 | – | 70 | 97 | – | – | – | –
O=C(CCCCCc1ccc(Cl)cc1)Nc1ccc(C(=O)O)cc1 | 93 | 18 | 104 | – | 86 | – | – | 99 | 96 | 90 | – | –
O=C(O)c1ccc(NCCCc2ccc(F)cc2)cc1 | – | 16 | 90 | 61 | 83 | – | – | 82 | 94 | – | – | 82
O=C(O)c1ccc(N(CCCc2ccc(Cl)cc2)CCCc2ccc(Cl)cc2)cc1 | 84 | 33 | 91 | – | 98 | – | – | 98 | 126 | 85 | – | –
CCOC(=O)Cc1ccc(NCCCc2ccc(Cl)cc2)cc1 | 91 | 91 | – | – | 103 | – | – | 91 | 119 | 67 | 126 | –
CCOC(=O)c1ccc(NCCCc2ccccc2F)cc1 | 100 | 37 | 116 | – | 104 | – | – | 97 | 106 | 92 | – | –
O=C(OCC(O)CO)c1ccc(NCCCc2ccc(Cl)cc2)cc1 (stereo unspecified) | – | 17 | 63 | 57 | 97 | 81 | – | – | 78 | – | – | 88
CCOC(=O)c1ccc(NCCCc2ccc(Cl)cc2)cc1C(=O)OCC | 99 | 54 | 91 | – | 95 | – | – | 96 | 93 | 80 | – | –
O=C([O-])c1ccc(NCc2ccc(Cl)cc2)cc1.[Na+] | – | – | – | 67 | 91 | – | – | 83 | 70 | – | 61 | 90
O=C(O)c1ccc(NCc2ccc(Cl)cc2)cc1 | – | – | 72 | 52 | 89 | 71 | – | – | 98 | – | – | 80
COc1ccc(CCCNc2ccc(C(=O)O)cc2)cc1 | 86 | 38 | 89 | – | 89 | 70 | – | – | 82 | 91 | – | –
CCOC(=O)c1ccc(NCCCc2ccccc2[N+](=O)[O-])cc1 | 96 | 9 | 83 | – | 93 | – | 70 | 89 | – | 68 | – | –
CCOC(=O)c1ccc(NC(=O)CCCCCc2ccc(Cl)cc2)cc1 | 101 | 42 | 95 | – | 93 | – | – | 99 | 96 | 104 | – | –
O=C(O)c1ccc(NCCCCCCc2cccs2)cc1 | – | 31 | – | 57 | 90 | 76 | 58 | – | – | – | 63 | 83
CCOC(=O)c1ccc(NC(=O)CCc2ccc(C)cc2)cc1 | 99 | 25 | 64 | – | 97 | – | – | 88 | 73 | 69 | – | –
CCOC(=O)c1ccc(NC(=O)CCc2ccc(Cl)cc2)cc1 | 107 | 30 | 101 | 66 | 101 | – | 85 | 99 | – | – | – | –
O=C(/C=C/c1ccc(Cl)cc1)Nc1ccc(C(=O)O)cc1 | 100 | 41 | 109 | – | 100 | – | – | 120 | 94 | 116 | – | –
